Legend:
P388 [1] = test: Cytotoxic activity Murine Lymphocytic Leukemia P388 Concentration of agent required to reduce cell viability by 90%; type: functional; settings: Mus musculus
Summary of the method: (§1)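 Modified MTT assay. Cells seeded per well with graded drug: CHO 2.5 × 10^3, B16 5 × 10^3, P388 and LLC 10^4, HL-60 and LoVo 5 × 10^4. After 68 h, MTT (2.5 mg/mL) added for 4 h at 37 °C. Formazan dissolved in DMSO and A550 read. Inhibition taken as fractional A550 decrease vs control. IC50/IC90 from Chou's median-effect equation.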

B16 [2] = test: Cytotoxic activity against solid tumor, B16 (murine melanoma) Concentration of agent required to reduce cell viability by 50%; type: functional, cell-based; settings: Mus musculus; summary of the method: as §1
[3] = system: Lewis lung carcinoma cell line; test: Cytotoxic activity against solid tumor LLC(Lewis lung carcinoma), concentration of agent required to reduce cell viability by 50%; type: functional, cell-based; settings: Mus musculus; summary of the method: as §1
CHO [4] = test: Cytotoxic activity against solid tumor, CHO (Chinese hamster ovaric carcinoma) Concentration of agent required to reduce cell viability by 90%; type: functional; settings: Cricetulus griseus; summary of the method: as §1
LoVo [5] = test: Cytotoxic activity against solid tumor, LoVo, (human colon adenocarcinoma) Concentration of agent required to reduce cell viability by 90%; type: functional; summary of the method: as §1
CHO [6] = test: Cytotoxic activity against solid tumor, CHO (Chinese hamster ovaric carcinoma) Concentration of agent required to reduce cell viability by 50%; type: functional, cell-based; settings: Cricetulus griseus; summary of the method: as §1
B16 [7] = test: Cytotoxic activity against solid tumor, B16 (murine melanoma) Concentration of agent required to reduce cell viability by 90%; type: functional; settings: Mus musculus; summary of the method: as §1
HL-60 [8] = test: Cytotoxic activity against Human promyelocytic Leukemia HL-60 Concentration of agent required to reduce cell viability by 50%; type: functional, cell-based; summary of the method: as §1
[9] = system: Lewis lung carcinoma cell line; test: Cytotoxic activity against solid tumor LLC(Lewis lung carcinoma), concentration of agent required to reduce cell viability by 90%; type: functional; settings: Mus musculus; summary of the method: as §1
P388 [10] = test: Cytotoxic activity against Murine Lymphocytic Leukemia P388 Concentration of agent required to reduce cell viability by 50%; type: functional, cell-based; settings: Mus musculus; summary of the method: as §1
HL-60 [11] = test: Cytotoxic activity against Human promyelocytic Leukemia HL-60 Concentration of agent required to reduce cell viability by 90%; type: functional; summary of the method: as §1
LoVo [12] = test: Cytotoxic activity against solid tumor, LoVo, (human colon adenocarcinoma) Concentration of agent required to reduce cell viability by 50%; type: functional, cell-based; summary of the method: as §1
P388 [13] = test: Cytotoxic activity against murine lymphocytic leukemia P388 concentration of agent required to reduce cell viability by 90%; type: functional; settings: Mus musculus; summary of the method: as §1
HL-60 [14] = test: Cytotoxic activity against human promyelocytic leukemia HL-60 concentration of agent required to reduce cell viability by 90%; type: functional; summary of the method: as §1
HL-60 [15] = test: Cytotoxic activity against human promyelocytic leukemia HL-60 concentration of agent required to reduce cell viability by 50%; type: functional, cell-based; summary of the method: as §1
P388 [16] = test: Cytotoxic activity against murine lymphocytic leukemia P388 concentration of agent required to reduce cell viability by 50%; type: functional, cell-based; settings: Mus musculus; summary of the method: as §1
HL-60 [17] = test: Relative cytotoxicity against Human promyelocytic Leukemia(HL-60) cells; Value is in range, activity expressed as IC90; type: functional
Summary of the method: (§2)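 Second-stage assay on HL-60 (5 × 10^4/well) and soybean-agglutinin-negative mononuclear marrow cells (5 × 10^5/well) from six healthy donors. Four wells per concentration, 48 h at 37 °C, then [125I]iododeoxyuridine plus fluorodeoxyuridine for 18 h. Inhibition from fractional uptake decrease; IC50/IC90 by median-effect equation. Ranges are antilog(mean log ± 2SD); ratios use mean antilogs.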

Homo sapiens [18] = species: Homo sapiens; test: Relative cytotoxicity against Human bone marrow samples; Value is in range, activity expressed as IC50; type: functional; summary of the method: as §2
Homo sapiens [19] = species: Homo sapiens; test: Relative cytotoxicity against Human bone marrow samples; Value is in range, activity expressed as IC90; type: functional; summary of the method: as §2
[20] = Ratio of antilog(mean log IC90 in bone marrow sample) and antolog(mean log IC90) in HL-60); type: functional; summary of the method: as §2
HL-60 [21] = test: Relative cytotoxicity against Human promyelocytic Leukemia(HL-60) cells; Value is in range, activity expressed as IC50; type: functional, cell-based; summary of the method: as §2
[22] = Ratio of antilog(mean log IC50 in bone marrow sample) and antolog(mean log IC90) in HL-60); type: functional; summary of the method: as §2
[23] = Ratio of antilog(mean log IC50 in bone marrow sample) and antolog(mean log IC50) in HL-60); type: functional; summary of the method: as §2
HL-60 [24] = test: (§3) Relative cytotoxicity against human promyelocytic leukemia(HL-60) cells; type: functional, cell-based; summary of the method: as §2
CHO [25] = test: Cytotoxic activity against solid tumor, CHO (Chinese hamster ovaric carcinoma) concentration of agent required to reduce cell viability by 90%; type: functional; settings: Cricetulus griseus; summary of the method: as §1
[26] = Ratio of cytotoxicity of compound towards bone marrow sample and to that of HL-60 was determined as IC50BM/IC90HL; type: functional; summary of the method: as §2
HL-60 [27] = test: as §3; type: functional; summary of the method: as §2
[28] = Ratio of cytotoxicity of compound towards bone marrow sample and to that of HL-60 was determined as IC50BM/IC50HL; type: functional; summary of the method: as §2
B16 [29] = test: Cytotoxic activity against solid tumor, B16 (murine melanoma) concentration of agent required to reduce cell viability by 50%; type: functional, cell-based; settings: Mus musculus; summary of the method: as §1
Homo sapiens [30] = species: Homo sapiens; test: Relative cytotoxicity against human bone marrow samples; type: functional; summary of the method: as §2
[31] = Ratio of cytotoxicity of compound towards bone marrow sample and to that of HL-60 was determined as IC90BM/IC90HL; type: functional; summary of the method: as §2
LoVo [32] = test: Cytotoxic activity against solid tumor, LoVo, (human colon adenocarcinoma) concentration of agent required to reduce cell viability by 90%; type: functional; summary of the method: as §1
LoVo [33] = test: Cytotoxic activity against solid tumor, LoVo, (human colon adenocarcinoma) concentration of agent required to reduce cell viability by 50%; type: functional, cell-based; summary of the method: as §1

Structure (SMILES): CCN(CC)CCn1c2cc(N3CCN(C)CC3)c(N)cc2c(=O)c2c(O)cc(O)cc21
- IC90 (P388 [1]): 13 µM
- IC50 (B16 [2]): 16 µM
- IC50 [3]: 24 µM
- IC90 (CHO [4]): 16 µM
- IC90 (LoVo [5]): 21 µM
- IC50 (CHO [6]): 7.1 µM
- IC90 (B16 [7]): 23 µM
- IC50 (HL-60 [8]): 11 µM
- IC90 [9]: 35 µM
- IC50 (P388 [10]): 7.2 µM
- IC90 (HL-60 [11]): 19 µM
- IC50 (LoVo [12]): 17 µM

Structure (SMILES): CN1CCN(c2cc3nc4cc(O)cc(O)c4c(O)c3cc2N)CC1
- IC90 (P388 [1]): > 100 µM
- IC50 (HL-60 [8]): > 100 µM
- IC50 (P388 [10]): 57 µM
- IC90 (HL-60 [11]): > 100 µM

Structure (SMILES): CCN(CC)c1cc2c(cc1N)c(=O)c1c(O)cc(O)cc1n2CC
- IC90 (P388 [1]): 50 µM
- IC50 (HL-60 [8]): 24 µM
- IC50 (P388 [10]): 24 µM
- IC90 (HL-60 [11]): 58 µM

Structure (SMILES): CCn1c2cc(N3CC(C)NC(C)C3)c(N)cc2c(=O)c2c(O)cc(O)cc21 (stereo not drawn)
- IC90 (P388 [1]): 18 µM
- IC50 (B16 [2]): 22 µM
- IC50 [3]: 29 µM
- IC90 (CHO [4]): 38 µM
- IC90 (LoVo [5]): 37 µM
- IC50 (CHO [6]): 12 µM
- IC90 (B16 [7]): 32 µM
- IC50 (HL-60 [8]): 21 µM
- IC90 [9]: 43 µM
- IC50 (P388 [10]): 6.2 µM
- IC90 (HL-60 [11]): 32 µM
- IC50 (LoVo [12]): 21 µM

Structure (SMILES): CCn1c2cc(N3CCN(C)CC3)c(N)cc2c(=O)c2c(OC)cc(OC)cc21
- IC90 (P388 [13]): 26 µM
- IC90 (HL-60 [14]): 99 µM
- IC50 (HL-60 [15]): 61 µM
- IC50 (P388 [16]): 16 µM

Structure (SMILES): CCn1c2cc(Cl)c(N)cc2c(=O)c2c(O)cc(O)cc21
- IC90 (P388 [1]): 13 µM
- IC50 (B16 [2]): 2.8 µM
- IC50 [3]: 16 µM
- IC90 (HL-60 [17]): 97.5 µM
- IC90 (CHO [4]): 71 µM
- IC90 (LoVo [5]): > 100 µM
- IC50 (CHO [6]): 5.8 µM
- IC90 (B16 [7]): 28 µM
- IC50 (Homo sapiens [18]): 7.08 µM
- IC50 (HL-60 [8]): 13 µM
- IC90 [9]: > 100 µM
- IC90 (Homo sapiens [19]): 74.1 µM
- IC50 (P388 [10]): 1.6 µM
- Ratio [20]: 0.5
- IC50 (HL-60 [21]): 17 µM
- IC90 (HL-60 [11]): 74 µM
- Ratio [22]: 0.1
- Ratio [23]: 0.6
- IC50 (LoVo [12]): 15 µM

Structure (SMILES): CCn1c2cc(N3CCC(O)CC3)c(N)cc2c(=O)c2c(O)cc(O)cc21
- IC90 (P388 [1]): 9.4 µM
- IC50 (B16 [2]): 26 µM
- IC90 (HL-60 [17]): 11.7 µM
- IC90 (CHO [4]): 38 µM
- IC50 (CHO [6]): 9.9 µM
- IC90 (B16 [7]): > 50 µM
- IC50 (Homo sapiens [18]): 1.8 µM
- IC50 (HL-60 [8]): 5.4 µM
- IC90 (Homo sapiens [19]): 15.9 µM
- IC50 (P388 [10]): 3.4 µM
- Ratio [20]: 1.5
- IC50 (HL-60 [21]): 6.64 µM
- IC90 (HL-60 [11]): 9.2 µM
- Ratio [22]: 0.2
- Ratio [23]: 0.4

Structure (SMILES): CCn1c2cc(Cl)c(N)cc2c(=O)c2c(OC)cc(OC)cc21
- IC90 (P388 [13]): 33 µM
- IC90 (HL-60 [14]): 62 µM
- IC50 (HL-60 [15]): 16 µM
- IC50 (P388 [16]): 14 µM

Structure (SMILES): CCN(CC)CCn1c2cc(N3CCN(C)CC3)c(N)cc2c(=O)c2c(OC)cc(OC)cc21
- IC90 (P388 [13]): 5.8 µM
- IC90 (HL-60 [14]): 17 µM
- IC50 (HL-60 [15]): 8.3 µM
- IC50 (P388 [16]): 3.4 µM

Structure (SMILES): CN1CCN(c2cc3c(cc2N)c(=O)c2c(O)cc(O)cc2n3C)CC1
- IC90 (P388 [1]): 11 µM
- IC50 (HL-60 [8]): 24 µM
- IC50 (P388 [10]): 7.2 µM
- IC90 (HL-60 [11]): 39 µM

Structure (SMILES): CCn1c2cc(N3CCCC3)c(N)cc2c(=O)c2c(O)cc(O)cc21
- IC90 (P388 [1]): > 100 µM
- IC50 (P388 [10]): > 100 µM

Structure (SMILES): CCn1c2cc(N3CCN(C)CC3)c(N)cc2c(=O)c2c(O)cc(OC)cc21
- IC50 [3]: 9.3 µM
- IC50 (HL-60 [24]): 19.1 µM
- IC90 (CHO [25]): 11 µM
- IC50 (CHO [6]): 6 µM
- IC90 (B16 [7]): 12 µM
- Ratio [26]: 0.4
- IC90 (P388 [13]): 8.9 µM
- IC90 (HL-60 [14]): 24 µM
- IC90 (HL-60 [27]): 22.9 µM
- Ratio [28]: 0.4
- IC50 (B16 [29]): 8.6 µM
- IC90 [9]: 11 µM
- IC50 (HL-60 [15]): 17 µM
- IC50 (Homo sapiens [30]): 10.7 µM
- IC90 (Homo sapiens [30]): 89.1 µM
- IC50 (P388 [16]): 2.9 µM
- Ratio [31]: 2.7
- IC90 (LoVo [32]): 15 µM
- IC50 (LoVo [33]): 10 µM
